The source of these data is ChEMBL document CHEMBL1146282, “Novel beta-lactam derivatives: potent and selective inhibitors of the chymotrypsin-like activity of the human 20S proteasome” (Bioorg Med Chem Lett, 2007).

The nature of test [1]: Inhibition of chymotrypsin-like activity of human 20S proteasome. A digest of the protocol: (§1)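 Human 20S proteasome purified in-house from blood, assayed in vitro with fluorogenic AMC peptides: Suc-Leu-Leu-Val-Tyr-AMC (chymotrypsin-like), Boc-Leu-Arg-Arg-AMC (trypsin-like), Z-Leu-Leu-Glu-AMC (post-glutamyl-peptide hydrolytic-like). Hydrolysis followed by fluorescence rise (ex 355/em 460 nm). IC50 taken from initial linear rates, as inhibitor concentration halving the proteasome-catalysed hydrolysis rate.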

Test [2] is filed under the species Homo sapiens. Kind of test: Selectivity for chymotrypsin-like activity of human 20S proteasome over post-glutamyl-peptide hydrolytic activity of human 20S proteasome.
Test [3] is filed under the species Homo sapiens. As to the kind of experiment: Inhibition of calpain at 25 uM.
A short description of test [4]: Inhibition of trypsin-like activity of human 20S proteasome. An outline of the steps: as §1
The next test deals with MDA-MB-435. Kind of test: Antiproliferative activity against human MDA-MB-435 cells by MTT assay. The class given is functional, cell-based. An outline of the steps:
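MDA-MB-435 human breast carcinoma cells grown in MEM with 10% FCS, penicillin/streptomycin, 4 mM L-glutamine, 1 mM sodium pyruvate, non-essential amino acids and 20 mM Hepes. Compound exposure for 24, 48 or 72 h. Proliferation read by MTT-based CellTiter96 assay.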
(Tetrazolium dyes change colour on reduction, which living cells bring about.)

The species named for test [5] is Homo sapiens. As to the kind of experiment: Inhibition of thrombin at 25 uM.
Test [6] is filed under the species Homo sapiens. As to the kind of experiment: Inhibition of chymotrypsin at 25 uM.
The species entered for test [7] is Homo sapiens. As to the kind of experiment: Selectivity for chymotrypsin-like activity of human 20S proteasome over trypsin-like activity of human 20S proteasome.
The nature of test [8]: Inhibition of post-glutamyl-peptide hydrolytic activity of human 20S proteasome. An outline of the steps: as §1

SMILES strings stand for the structures. Activity calls are given as the source filed them. The rule behind the calls is not given here. Some results are limits rather than exact numbers.

As a reminder, the IC50 is the concentration needed to halve the response being measured. The low end stands for greater potency in that assay, the high end for weaker potency in that assay. `COc1ccc(C[C@H](NC(=O)OCc2ccccc2)C(=O)N[C@H](C(=O)N[C@@]2(Cc3ccccc3)CNC2=O)C(C)C)c(OC)c1OC` returned an IC50 in [1] of 1400 nM.

Regarding `COc1ccc(C[C@H](NC(=O)Cc2cccc(Oc3ccccc3)c2)C(=O)N[C@H](C(=O)N[C@]2(CC(C)C)CNC2=O)C(C)C)c(OC)c1OC`, the Ratio was over 350 in the test listed under Homo sapiens [2] and 350 in the test filed under Homo sapiens [7]. In addition, the result in the test listed under Homo sapiens [3], in the test filed under Homo sapiens [5] and in the test filed under Homo sapiens [6] was inactive. For the same compound, the IC50 in test [4] is 1100 nM; with MDA-MB-435 it was 34 nM; in test [1], 2.5 nM; in test [8], over 100000 nM.

Take `COc1ccc(C[C@H](NC(=O)Cc2cccc(Oc3ccccc3)c2)C(=O)N[C@H](C(=O)N[C@@]2(CC(C)C)CNC2=O)C(C)C)c(OC)c1OC`: the IC50 in test [1] turned out to be 1300 nM.

As for `COc1ccc(C[C@H](NC(=O)Cc2cccc(Oc3ccccc3)c2)C(=O)N[C@@H](C(=O)N[C@@]2(Cc3ccccc3)CNC2=O)C(C)(C)C)c(OC)c1OC`, 4 nM corresponded to half-maximal inhibition in test [1] (IC50).

`CC(C)C[C@]1(NC(=O)[C@@H](NC(=O)[C@H](Cc2ccccc2)NC(=O)Cc2cccc(Oc3ccccc3)c2)C(C)C)CNC1=O`: 38000 nM corresponded to half-maximal inhibition in test [1] (IC50).

Compound `COc1ccc(C[C@H](NC(=O)Cc2cccc(Oc3ccccc3)c2)C(=O)N[C@H](C(=O)N[C@@]2(Cc3ccccc3)CNC2=O)C(C)(C)C)c(OC)c1OC` came in with a concentration for half-maximal inhibition (IC50) in [1] of 280 nM.

Regarding `COc1ccc(C[C@H](NC(=O)Cc2cccc(Oc3ccccc3)c2)C(=O)N[C@H](C(=O)N[C@]2(Cc3ccccc3)CNC2=O)C(C)C)c(OC)c1OC`, the Ratio was over 350 in the test filed under Homo sapiens [2] and 350 in the test listed under Homo sapiens [7]. For the same compound, the outcome in the test listed under Homo sapiens [3], in the test listed under Homo sapiens [5] and in the test filed under Homo sapiens [6] was inactive. Also, the IC50 in test [4] is 19000 nM; in the test with MDA-MB-435, 32 nM; in test [1], 1.4 nM; in test [8], over 20000 nM.

As to `CC(C)C[C@@]1(NC(=O)[C@@H](NC(=O)[C@H](Cc2ccccc2)NC(=O)Cc2cccc(Oc3ccccc3)c2)C(C)C)CNC1=O`, the Ratio is over 350 in the test listed under Homo sapiens [2] and 350 in the test filed under Homo sapiens [7]. For the same compound, the outcome in the test filed under Homo sapiens [3], in the test listed under Homo sapiens [5] and in the test listed under Homo sapiens [6] was inactive. Further, the values for the IC50 (with MDA-MB-435; in [1]; in test [8]) were 1200 nM, 20 nM and over 20000 nM, respectively.

Compound `COc1ccc(C[C@H](NC(=O)OCc2ccccc2)C(=O)N[C@H](C(=O)N[C@]2(Cc3ccccc3)CNC2=O)C(C)C)c(OC)c1OC` gave an IC50 in test [1] of 5 nM.

Compound `COc1ccc(C[C@H](NC(=O)Cc2cccc(Oc3ccccc3)c2)C(=O)N[C@H](C(=O)N[C@@]2(Cc3ccccc3)CNC2=O)C(C)C)c(OC)c1OC` came in with an IC50 in test [1] of 170 nM.
